# Data from ChEMBL document CHEMBL4393672, “High affinity CXCR4 inhibitors generated by linking low affinity peptides” (Eur J Med Chem, 2019).
# Calls of active or inactive are those of the source. No cut-off for these calls is given here.
# What was measured:
# [1] = biological target: T1, C-X-C chemokine receptor type 4 (Homo sapiens, UniProt P61073); assay: Competitive binding affinity to CXCR4 in human SupT1 cells incubated for 40 mins by 12G5 antibody based fluorescence analysis; format: cell-based
# T1 sequence (P61073 whole entry): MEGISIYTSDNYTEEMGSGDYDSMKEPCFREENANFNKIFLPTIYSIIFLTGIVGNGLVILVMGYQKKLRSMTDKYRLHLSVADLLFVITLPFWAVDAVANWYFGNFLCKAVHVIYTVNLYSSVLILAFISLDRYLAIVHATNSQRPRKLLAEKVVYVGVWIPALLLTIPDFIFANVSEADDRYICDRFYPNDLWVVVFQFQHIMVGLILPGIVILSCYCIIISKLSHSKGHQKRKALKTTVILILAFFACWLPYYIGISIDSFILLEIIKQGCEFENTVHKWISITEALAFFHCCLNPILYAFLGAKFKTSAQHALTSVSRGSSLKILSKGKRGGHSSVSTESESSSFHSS
# [2] = system: Human immunodeficiency virus 1; assay: Antiviral activity against Human immunodeficiency virus 1 NL4-3 infected in human PBMC cells assessed as reduction in intracellular p24 level at 100 nM preincubated with cells 2 hrs followed by viral infection and measured after 24 hrs by ELISA; format: functional
# Procedure, shortened: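 PBMCs from healthy donors (2.5×10^6 cells/mL) were exposed to compound for 2 h, washed, and infected with HIV-1 NL4-3 at MOI 0.02 for 2 h at 37°C. Cells were washed, resuspended in complete medium and incubated 24 h. Cells were then lysed with protease inhibitor, and intracellular p24 was quantified by ELISA.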
# [3] = biological target: T1, C-X-C chemokine receptor type 4; assay: Inhibition of N-terminal flag-tagged CXCR4 (unknown origin) internalization expressed in CHO cells incubated for 45 mins and measured after 1 hr by FITC-labeled anti-flag antibody based fluorescence analysis
# [4] = biological target: T1, C-X-C chemokine receptor type 4; assay: Antagonist activity at CXCR4 receptor in human SupT1 cells assessed as inhibition of SDF-1alpha-induced calcium release at 1 uM preincubated for 2 to 3 mins followed by SDF-1alpha addition by Fluo-4AM dye based fluorescence assay relative to control; format: functional, cell-based
# Procedure, shortened: (§1)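 SupT1 cells loaded with Fluo-4AM (2 µM) plus probenecid (5 µM) for 30 min at 37°C in HBSS/20 mM HEPES, washed; 1×10⁶ cells/mL exposed to compound 2–3 min, then stimulated with 50 nM SDF-1α; fluorescence read at […]/510em.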
# [5] = Stability of compound in water assessed as compound remaining at 1mM at 37 degC after 48 hrs by HPLC analysis relative to control; format: physicochemical; details: read-out: Stability
# [6] = biological target: T1, C-X-C chemokine receptor type 4; assay: Antagonist activity at CXCR4 receptor in human SupT1 cells assessed as inhibition of SDF-1alpha-induced calcium release preincubated for 2 to 3 mins followed by SDF-1alpha addition by Fluo-4AM dye based fluorescence assay; format: functional, cell-based; procedure, shortened: as §1
smiles,measurement,setting,value
CC(C)C[C@@H](N)C(=O)NCC(=O)N[C@H](C)C(=O)N[C@H](CO)C(=O)N[C@H](Cc1c[nH]c2ccccc12)C(=O)N[C@H](Cc1cnc[nH]1)C(=O)N[C@H](CCCNC(=N)N)C(=O)N1CCC[C@@H]1C(=O)N[C@H](CC(=O)O)C(=O)N[C@H](CCCCN)C(=O)N[C@H](CS)C(=O)N[C@H](CS)C(=O)N[C@H](CC(C)C)C(=O)NCC(=O)N[C@H](Cc1ccc(O)cc1)C(=O)N[C@H](CCC(N)=O)C(=O)N[C@H](CCCCN)C(=O)N[C@H](CCCNC(=N)N)C(=O)N1CCC[C@@H]1C(=O)N[C@H](CC(C)C)C(=O)N1CCC[C@@H]1C(=O)NCCCCCC(=O)N[C@@H](CCCCN)C(=O)NCC(=O)N[C@@H](CC(C)C)C(=O)N[C@@H](CC(C)C)C(=O)NCC(=O)N[C@@H](CC(C)C)C(=O)N[C@@H](CO)C(=O)N[C@@H](CCCCN)C(N)=O,IC50,[1],147 nM
c1cc(CN2CCCNCCNCCCNCC2)ccc1CN1CCCNCCNCCCNCC1,Activity,[2],Active
CC(C)C[C@@H](N)C(=O)NCC(=O)N[C@H](C)C(=O)N[C@H](CO)C(=O)N[C@H](Cc1c[nH]c2ccccc12)C(=O)N[C@H](Cc1cnc[nH]1)C(=O)N[C@H](CCCNC(=N)N)C(=O)N1CCC[C@@H]1C(=O)N[C@H](CC(=O)O)C(=O)N[C@H](CCCCN)C(=O)N[C@H](CS)C(=O)N[C@H](CS)C(=O)N[C@H](CC(C)C)C(=O)NCC(=O)N[C@H](Cc1ccc(O)cc1)C(=O)N[C@H](CCC(N)=O)C(=O)N[C@H](CCCCN)C(=O)N[C@H](CCCNC(=N)N)C(=O)N1CCC[C@@H]1C(=O)N[C@H](CC(C)C)C(=O)N1CCC[C@@H]1C(=O)NCCCCCC(=O)N[C@@H](CCCCN)C(=O)N[C@H](CCCCN)C(=O)N[C@H](CCCNC(=N)N)C(=O)N[C@H](Cc1ccccc1)C(=O)N[C@H](Cc1ccccc1)C(=O)N[C@H](CC(=O)O)C(=O)NCC(=O)N[C@H](CC(C)C)C(=O)N[C@H](CC(C)C)C(N)=O,IC50,[1],193 nM
CC[C@H](C)[C@H](NC(=O)[C@H](CC(=O)O)NC(=O)CNC(=O)[C@H](CCCCN)NC(=O)[C@H](CCCNC(=N)N)NC(=O)[C@H](CCCCN)NC(=O)CCCCCNC(=O)[C@@H](CCCNC(=N)N)NC(=O)[C@@H](CCCCN)NC(=O)[C@@H](CCCCN)NC(=O)[C@@H](CC(=O)O)NC(=O)[C@H]1CCCN1C(=O)[C@@H](CCCNC(=N)N)NC(=O)[C@@H](Cc1cnc[nH]1)NC(=O)[C@@H](Cc1c[nH]c2ccccc12)NC(=O)[C@@H](CO)NC(=O)[C@@H](C)NC(=O)CNC(=O)[C@H](N)CC(C)C)C(=O)N[C@@H](CCCNC(=N)N)C(=O)N[C@@H](CCC(N)=O)C(=O)N[C@@H](C)C(=O)N[C@@H](Cc1cnc[nH]1)C(=O)N[C@@H](CS)C(N)=O,Activity,[3],inactive
same,inhibition,[4],100%
same,"remaining at 48 h, 1000 µM",[5],95%
same,inhibition,[6],Dose-dependent effect
same,inhibition,[2],Active
